Screening results (PubChem BioAssay)
T cruzi growth-1: T. cruzi proliferation inhibition; T. cruzi beta-gal in NIH3T3, GalScreen luminescence, 90 h; inhibition, % at 8.34 µM; 5.9% of 77,000 active; AID 624255;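 active = mean inhibition above about 93%, with at least 55% of replicates each passing it, limit read from the data, passing the limit was not always enough; inconclusive = only one of those two conditions holds; inactive = neither condition holds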
Pf Dd2 growth: inhibitors of Plasmodium falciparum Dd2 growth; activity change, % at 10 µM; 2.3% of 94,000 active; P. falciparum Dd2 growth, SYBR Green, 72 h; hits give low values; in the data active = activity change below about -80%; inconclusive = no clear call, values can overlap the other calls
IDH1 mut inh: inhibitors of human IDH1 R132H | 0.18% of 70,000 active | AID 624101 | IDH1 R132H reductase, diaphorase/resazurin fluorescence, 60 min | inhibition, % at 10 µM | O75874; in the data active = inhibition above about 34%; inconclusive = no clear call, values can overlap the other calls; inactive = below about 11%
Target sequence (O75874 whole entry R132H): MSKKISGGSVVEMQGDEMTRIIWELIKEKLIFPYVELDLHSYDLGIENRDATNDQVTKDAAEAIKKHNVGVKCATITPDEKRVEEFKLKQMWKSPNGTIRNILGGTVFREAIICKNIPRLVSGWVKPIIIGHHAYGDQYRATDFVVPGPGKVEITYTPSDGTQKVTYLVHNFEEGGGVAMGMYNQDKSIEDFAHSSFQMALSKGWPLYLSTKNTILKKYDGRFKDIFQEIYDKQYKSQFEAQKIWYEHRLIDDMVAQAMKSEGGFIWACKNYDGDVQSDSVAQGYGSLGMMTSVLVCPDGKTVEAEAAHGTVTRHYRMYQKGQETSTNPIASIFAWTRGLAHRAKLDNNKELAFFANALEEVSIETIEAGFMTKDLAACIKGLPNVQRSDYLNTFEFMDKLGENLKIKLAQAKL
KDM4C inh: blocks human GASC-1 (KDM4C) demethylase activity; Q9H3R0; GST-KDM4C 2-372, H3K9me3 peptide, LANCE TR-FRET; inhibition, % at 12.5 µM; 0.15% of 96,000 active; AID 720574;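 active = mean replicate inhibition above about 25%, with at least 55% of replicates also reaching it, limit read from the data, passing the limit was not always enough; inconclusive = only one of those two conditions met; inactive = neither condition met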
Target sequence (Q9H3R0 2-372 limits assumed): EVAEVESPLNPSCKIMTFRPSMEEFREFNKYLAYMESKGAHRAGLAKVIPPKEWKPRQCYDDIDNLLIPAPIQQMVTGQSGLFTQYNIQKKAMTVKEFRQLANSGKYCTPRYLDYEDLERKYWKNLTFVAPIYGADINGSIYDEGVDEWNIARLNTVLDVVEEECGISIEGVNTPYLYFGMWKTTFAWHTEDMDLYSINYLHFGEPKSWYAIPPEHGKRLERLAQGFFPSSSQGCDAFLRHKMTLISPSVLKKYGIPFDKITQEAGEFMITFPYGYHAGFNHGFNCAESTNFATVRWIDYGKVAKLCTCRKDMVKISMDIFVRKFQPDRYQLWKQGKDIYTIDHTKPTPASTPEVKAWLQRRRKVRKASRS
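System: N-terminal GST-fused human GASC-1 (KDM4C) fragment, residues 2-372; amount: enzyme final amount 10 nM; incubation: reaction 30 min RT, detection step 1 h RT; medium: HEPES buffer, pH 7.5, plus ascorbate; technique: LANCE TR-FRET, Eu antibody, ULight-streptavidin, EDTA, ex 340 nm, em 618/671 nm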
T cruzi growth-2: Trypanosoma cruzi proliferation inhibition; inhibition, % at 8.35 µM; shares compounds with T cruzi growth-1; T. cruzi beta-gal in NIH3T3, GalScreen luminescence, 90 h; 72% of 5,600 active;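 active = mean replicate inhibition above about 95% and at least 55% of replicates individually reaching it, limit read from the data; inconclusive = only one of the two criteria is met; inactive = neither criterion is met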
T cruzi growth-3: blocks T. cruzi growth in NIH3T3 host cells; shares compounds with T cruzi growth-1; T. cruzi beta-gal in NIH3T3, GalScreen luminescence, 90 h; inhibition, % at 2.09 µM; 21% of 5,600 active; AID 651740;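 active = mean inhibition above about 95%, with at least 55% of replicates also reaching it, limit read from the data; inconclusive = meets just one of the two conditions; inactive = meets neither condition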
NIH3T3 tox: kills mouse NIH/3T3 fibroblasts; cytotoxicity (signal decrease), % at 8.35 µM; shares compounds with T cruzi growth-1; NIH/3T3 viability, CellTiter-Glo ATP luminescence, 90 h; 14% of 5,600 active;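 active = mean signal decrease across replicates above about 35% based on untreated-well scatter, with enough replicates individually passing, limit read from the data; inconclusive = no rule stated though some were filed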
3T3 cytotox 2: kills mouse NIH/3T3 fibroblasts | 56% of 5,600 active | inhibition, % at 24.9 µM | shares compounds with T cruzi growth-1 | AID 651744 | NIH/3T3 viability, CellTiter-Glo ATP luminescence, 90 h;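 active = mean loss of cell viability signal at or above a set limit, and enough replicates individually reaching it; inconclusive = meets only the mean limit or only the replicate share; inactive = meets neither condition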
Of the large screens only hits and unclear results are named; the others gave an inactive call (follow-up assays come after a bar, where shown). The list is not random: actives were taken first. Their share in the collection is about 5.9%.

CCOC(=O)c1c(NC(=O)CSc2ccccn2)sc(C)c1C	none (no result: T cruzi growth-1, Pf Dd2 growth, KDM4C inh)
O=C(C[C@@H]1C[C@H]2c3cc(NC(=O)NC4CCCC4)ccc3O[C@H]2[C@H](CO)O1)NCc1ccccc1	T cruzi growth-1 102 | T cruzi growth-2 inactive | T cruzi growth-3 inactive | NIH3T3 tox inactive | 3T3 cytotox 2 inactive
C[C@H]1CCCCO[C@H](CN(C)Cc2ccc3c(c2)OCO3)[C@@H](C)CN([C@@H](C)CO)C(=O)c2cc(NC(=O)Nc3ccc(C(F)(F)F)cc3)ccc2O1	T cruzi growth-1 inconclusive | T cruzi growth-2 inactive | T cruzi growth-3 106 | NIH3T3 tox 91 | 3T3 cytotox 2 103
CC(C)CC#Cc1ccc2c(c1)O[C@@H](CN(C)C(=O)Nc1ccccc1)[C@H](C)CN([C@@H](C)CO)S2(=O)=O	T cruzi growth-1 121 | T cruzi growth-2 107 | T cruzi growth-3 inactive | NIH3T3 tox inactive | 3T3 cytotox 2 78
O=C1c2cccc3cccc(c23)N1Cc1ccc(F)cc1Cl	none (no result: T cruzi growth-1, Pf Dd2 growth, KDM4C inh)
O=C(CN1CCOCC1)N1CCCCN2[C@H](CO)[C@@H](c3ccc(C#Cc4ccccc4F)cc3)[C@H]2C1	T cruzi growth-1 110 (no result: IDH1 mut inh) | T cruzi growth-2 97 | T cruzi growth-3 inactive | NIH3T3 tox 54 | 3T3 cytotox 2 95
CCS(=O)(=O)N1CCCCN2[C@H](CO)[C@@H](c3ccc(-c4cccc(C#N)c4)cc3)[C@@H]2C1	T cruzi growth-1 108, Pf Dd2 growth -89 (no result: IDH1 mut inh) | T cruzi growth-2 inactive | T cruzi growth-3 inactive | NIH3T3 tox inactive | 3T3 cytotox 2 69
CN(C)C(=O)c1ccc(-c2ccc([C@H]3[C@@H](CO)N4CCCCN(C(=O)C5CCC5)C[C@H]34)cc2)cc1	T cruzi growth-1 113 (no result: IDH1 mut inh, KDM4C inh) | T cruzi growth-2 97 | T cruzi growth-3 inconclusive | NIH3T3 tox inactive | 3T3 cytotox 2 inactive
CCCC#Cc1ccc([C@@H]2[C@@H](CO)N3CCCCN(S(=O)(=O)c4ccccc4C)C[C@H]23)cc1	T cruzi growth-1 119 (no result: IDH1 mut inh) | T cruzi growth-2 105 | T cruzi growth-3 inconclusive | NIH3T3 tox inactive | 3T3 cytotox 2 106
N#C[C@H]1[C@@H](c2ccc(C3=CCCCC3)cc2)[C@H](CO)N1S(=O)(=O)c1cccc(F)c1	T cruzi growth-1 100 (no result: IDH1 mut inh) | T cruzi growth-2 100 | T cruzi growth-3 inactive | NIH3T3 tox 45 | 3T3 cytotox 2 103
C[C@H](CO)N1C[C@H](C)[C@H](CN(C)Cc2ccc(C(F)(F)F)cc2)Oc2c(NC(=O)Nc3ccccc3)cccc2C1=O	none
COc1ccccc1C#Cc1ccc2c(c1)O[C@H](CN(C)Cc1ccccc1)[C@@H](C)CN([C@@H](C)CO)S2(=O)=O	T cruzi growth-1 121 | T cruzi growth-2 99 | T cruzi growth-3 111 | NIH3T3 tox inactive | 3T3 cytotox 2 99
N#C[C@@H]1[C@@H](c2ccc(C#Cc3ccccc3F)cc2)[C@H](CO)N1C(=O)C1CCCCC1	none (no result: IDH1 mut inh)
COc1ccc(C#Cc2ccc3c(c2)[C@@H]2[C@@H](CCN2C(=O)c2cccc(F)c2)[C@@H](CO)N3)cc1	T cruzi growth-1 102 (no result: IDH1 mut inh) | T cruzi growth-2 108 | T cruzi growth-3 inactive | NIH3T3 tox inactive | 3T3 cytotox 2 26
COc1ccccc1C#Cc1ccc([C@@H]2[C@@H](CO)N3CCCCN(CCC(F)(F)F)C[C@H]23)cc1	T cruzi growth-1 105, Pf Dd2 growth -82 (no result: IDH1 mut inh) | T cruzi growth-2 inactive | T cruzi growth-3 110 | NIH3T3 tox 98 | 3T3 cytotox 2 104
O=C(OC1C(c2c(O)cc(O)c(C(=O)c3ccc(O)cc3)c2O)OC(CO)C(O)C1O)c1cc(O)c(O)c(O)c1 (stereo not given)	none (no result: T cruzi growth-1, Pf Dd2 growth, KDM4C inh)
Cc1cccc(-c2ccc([C@H]3[C@H](CO)N4CCCCN(C(=O)NC(C)C)C[C@@H]34)cc2)c1	T cruzi growth-1 106 (no result: IDH1 mut inh) | T cruzi growth-2 107 | T cruzi growth-3 inactive | NIH3T3 tox inactive | 3T3 cytotox 2 96
COc1ccc(OC)c(NC(=O)CSc2nnc(-c3ccc(Cl)cc3Cl)n2C)c1	none (no result: T cruzi growth-1, Pf Dd2 growth, KDM4C inh)
COc1cccc(C(=O)NC(c2ccc(Cl)cc2)c2c(O)ccc3ccccc23)c1 (stereo not given)	none (no result: T cruzi growth-1, Pf Dd2 growth, KDM4C inh)
COc1cc2c(cc1NC(=S)NCc1ccco1)oc1ccccc12	none (no result: T cruzi growth-1, Pf Dd2 growth, KDM4C inh)
CS(=O)(=O)N(CC(=O)NC1CCCC1)c1cc(Cl)c(Cl)cc1Cl	none (no result: T cruzi growth-1, Pf Dd2 growth, KDM4C inh)
CC(C)C#Cc1ccc2c(c1)O[C@@H](CN(C)Cc1ccccc1)[C@H](C)CN([C@@H](C)CO)S2(=O)=O	none
N#C[C@H]1[C@H](c2ccc(C#Cc3cccc(F)c3)cc2)[C@@H](CO)N1C(=O)C1CCCC1	T cruzi growth-1 99 (no result: IDH1 mut inh) | T cruzi growth-2 inactive | T cruzi growth-3 102 | NIH3T3 tox inactive | 3T3 cytotox 2 96
C[C@@H]1CCCCO[C@@H](CN(C)CC2CC2)[C@H](C)CN([C@@H](C)CO)C(=O)c2cc(NC(=O)Nc3ccc4c(c3)OCO4)ccc2O1	none
C[C@@H]1CCCCO[C@H](CN(C)Cc2ccc(C(F)(F)F)cc2)[C@H](C)CN([C@@H](C)CO)C(=O)c2cc(NC(=O)C3CCCCC3)ccc2O1	T cruzi growth-1 117.1 | T cruzi growth-2 102.2 | T cruzi growth-3 110.2 | NIH3T3 tox 57.1 | 3T3 cytotox 2 73.3
CC(C)NC[C@@H]1[C@H](c2ccc(C3=CCCCC3)cc2)[C@H](CO)N1C(=O)NC(C)C	T cruzi growth-1 121 (no result: IDH1 mut inh) | T cruzi growth-2 106 | T cruzi growth-3 98 | NIH3T3 tox inactive | 3T3 cytotox 2 105
COc1ccc(S(=O)(=O)N(C)C[C@@H]2OCCCC[C@@H](C)Oc3ccc(NS(=O)(=O)c4ccc(F)cc4)cc3C(=O)N([C@H](C)CO)C[C@@H]2C)cc1	none (no result: IDH1 mut inh)
CC(C)CC#Cc1ccc([C@H]2[C@H]3CN(C(=O)c4ccc5c(c4)OCO5)CCCCN3[C@H]2CO)cc1	T cruzi growth-1 113.3 (no result: IDH1 mut inh) | T cruzi growth-2 100.9 | T cruzi growth-3 inactive | NIH3T3 tox inactive | 3T3 cytotox 2 103.6
CC(Oc1ccc(F)cc1)C(=O)NCCN1CCOCC1 (stereo not given)	none (no result: T cruzi growth-1, Pf Dd2 growth, KDM4C inh)
N#C[C@H]1[C@@H](c2ccc(C3=CCCCC3)cc2)[C@@H](CO)N1C(=O)c1cccc(F)c1	none
